# MOR-DOR ag-1: OPRM1-OPRD1 heterodimerization agonism; P35372+P41143; cells, luminescence; activation, % at 9.3 µM; 340,000 compounds, 0.3% hits; AID 504326;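 note: 0% = vehicle-treated cells and 100% = reference agonist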
# DAGLB inh: diacylglycerol lipase beta (human) inhibition; HEK293T DAGLB membrane lysate, EnzChek fluorogenic substrate; Q8NCG7; 340,000 compounds, 0.059% hits; inhibition, % at 5.17 µM; in the data active = inhibition above about 34%;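 note: 0% = enzyme with vehicle and 100% = wells lacking enzyme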
# HTR5A inv ctr: inverse agonist of human HTR5A in OPRM1-OPRD1 counter-screen. P47898. HTR5A cell line, luminescence, inverse agonism. inhibition, % at 9.3 µM. 340,000 compounds, 0.083% hits. AID 504634; in the data active = inhibition mostly above about 23%, no sharp cut-off; inactive = mostly below about 18%;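 note: 0% = cells with DMSO and 100% = no-cell wells with DMSO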
# Target sequence (P47898 whole entry, looked up): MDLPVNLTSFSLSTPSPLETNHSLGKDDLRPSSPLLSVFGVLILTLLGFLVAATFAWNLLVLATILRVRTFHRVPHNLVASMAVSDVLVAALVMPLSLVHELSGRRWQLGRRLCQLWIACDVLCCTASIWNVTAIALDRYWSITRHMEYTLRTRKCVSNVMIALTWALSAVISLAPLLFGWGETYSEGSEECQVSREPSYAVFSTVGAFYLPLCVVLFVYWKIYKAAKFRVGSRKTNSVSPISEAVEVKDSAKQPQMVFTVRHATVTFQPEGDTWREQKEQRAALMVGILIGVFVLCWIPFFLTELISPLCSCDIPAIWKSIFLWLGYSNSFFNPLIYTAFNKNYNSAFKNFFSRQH
# Arr AP2 block: inhibitors of human beta-arrestin and AP2 interaction; FITC-arrestin peptide / GST-AP2 beads, flow cytometry; AP2 beta2 appendage carries R879A mutation; 340,000 compounds, 0.31% hits; AID 504490; inhibition, % at 10 µM;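 active = inhibition above a set limit, near 3 SD of compounds lacking own fluorescence, cut at about 54% in these data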;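 note: plate controls were DMSO wells for no effect and 5 µM unlabelled arrestin peptide for full effect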
#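 system = GST-tagged AP2 beta2-adaptin appendage (R879A) on 4 µm glutathione beads | reagent = FITC-labelled arrestin peptide probe, 50 nM final | schedule = compound with beads 12 min RT, then probe 1 h RT | signal = HyperCyt-sampled flow cytometry, FL1 channel, ex 488/em 535 nm | read-out = percent response from loss of bead-bound FITC fluorescence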
# HTR5A ag: activates human HTR5A in OPRM1-OPRD1 agonist counter-screen. P47898. HTR5A agonist assay, luminescence, cell-based. activation, % at 9.3 µM. 340,000 compounds, 0.61% hits; in the data active = activation mostly above about 9.5%, no sharp cut-off; inactive = mostly below about 7.6%;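 note: 0% = cells with vehicle only and 100% = reference agonist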
# MOR-DOR inv ag: mu-delta opioid heterodimer inverse agonism. AID 504357. P35372+P41143. 340,000 compounds, 0.21% hits. inhibition, % at 9.3 µM. cell-based MOR-DOR heterodimer luminescence; in the data active = inhibition above about 22%, passing the limit was not always enough;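 note: 0% = cells with DMSO and 100% = wells without cells with DMSO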
# MOR-DOR ag-2: opioid heterodimer agonism, HTR5A counter-screen; 800 compounds, 13% hits; U2OS counter-screen cells, complementation luminescence, 3 h; shares compounds with HTR5A ag; activation, % at 9.3 µM; AID 504913
# HTR5A ag conf: confirmation of human HTR5A agonists; AID 504915; activation, % at 9.3 µM; HTR5A agonist cell assay, luminescence; shares compounds with HTR5A ag; 800 compounds, 17% hits; in the data active = activation above about 17%;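 note: 0% = cells with vehicle only and 100% = full reference agonist response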
# Starred values were filed as active, the others as inactive; / = not tested or not shown. An excerpt weighted towards active compounds, which were near 1.4% of everything screened. Cut-off read from the data, not from the text of the source, unless noted: active = activation above about 18%; inactive = the rest.
SMILES,MOR-DOR ag-1,DAGLB inh,HTR5A inv ctr,Arr AP2 block,HTR5A ag,MOR-DOR inv ag,MOR-DOR ag-2,HTR5A ag conf
Cc1ccc2c(c1)c1ccc3c(c1n2C)C(=O)C=CC3=O,5,9,-16,48,5,-24,/,/
O=C1CCCCC1Nc1ccc2ccccc2c1 (stereo unspecified),-2,0,-7,11,2,8,/,/
COc1ccccc1CNC(=S)Nc1ccc2nc(N3CCN(C)CC3)cc(C)c2c1,-2,3,-199,-16,70*,11,2,70*
COC(=O)c1cc(-c2c[nH]c3ccccc23)n[nH]1,-2,-1,-160,25,30*,7,10,0
COc1ccc(-n2cc(-c3ccccc3)c3c(=O)[nH]cnc32)cc1,0,-1,-16,13,6,1,/,/
CCCn1c(SCC(=O)N2N=C3/C(=C/c4ccc(OC)cc4)CCCC3C2c2ccc(OC)cc2)n[nH]c1=O (stereo unspecified),2,0,-77,-4,23*,-9,26*,7
CCc1ccc(/C=C/C(=O)c2cc(Br)ccc(=O)c2O)cc1,6,17,5,3,17*,-33,42*,5
N/C(Cc1ccc(Cl)c(Cl)c1)=N\OC(=O)c1cccs1,1,-24,-104,29,44*,-4,2,1
CCCCCc1ccc(S(=O)(=O)Nc2cc(C)ccn2)cc1,-1,-1,-23,7,17*,4,-1,2
Cc1cn([C@H]2C[C@H](O)[C@@H](CNC(=O)[C@H](N)Cc3cn(COCc4ccccc4)cn3)O2)c(=O)[nH]c1=O,/,1,/,/,/,/,/,/
COc1ccc(/C=N/NC(=O)c2ccc(Cn3cc([N+](=O)[O-])cn3)o2)c(OC)c1C,-2,-1,4,-7,-2,9,/,/
COc1ccc2c3c(cccc13)OC2=O,-1,1,4,20,-1,6,/,/
CCOc1ccc(N(C)S(=O)(=O)c2ccc(C)c(C(=O)N3CCN(Cc4ccc5c(c4)OCO5)CC3)c2)cc1,-2,1,-9,-14,2,9,/,/
CC(C)c1c(C(=O)N/N=C/c2ccc(OCc3ccccc3)cc2)nnn1-c1nonc1N,2,-5,-4,-4,22*,-13,41*,-1
CS(=O)(=O)N1CCN(C(=O)c2cc(-c3cccnc3)nc3ccc(Cl)cc23)CC1,-1,0,6,0,-2,8,/,/
C#CC(=O)CC1(CN(Cc2ccccc2)C(=O)OC(C)(C)C)CCCCC1,5,5,-43,-2,17*,-26,34*,15
O=C1N(c2ccccc2C(F)(F)F)O[C@@]1(c1ccccc1)C1CCCCC1,-3,-9,-21,-6,4,12,/,/
Cc1cc(=O)c(C(=O)O)nn1-c1ccccc1C(F)(F)F,0,0,-4,-7,15*,0,0,-2
Cc1ccnc(NC(=O)c2cccc3ccccc23)c1,-3,-1,-42,3,17*,13,0,0
Cc1nc(SCC(=O)c2cc(C)n(C3CC3)c2C)c2ccccc2n1,/,-7,/,/,/,/,/,/
C=CCN1C(=O)C(CC(=O)Nc2ccc(OCCC)cc2)N(CCCN2CCN(Cc3ccccc3)CC2)C1=S (stereo unspecified),16,-1,-73,11,17*,-76,39*,-2
COc1ccc(S(=O)(=O)Nc2ccc3c(c2)C(=O)N([C@H](C)CO)C[C@H](C)[C@@H](CN(C)C(=O)Nc2ccc(F)cc2)OCCCC[C@H](C)O3)cc1,/,-4,/,/,/,/,/,/
O=c1[nH]c2ccccc2cc1-c1nnn(-c2ccccc2)n1,-2,1,-38,3,21*,9,59*,-2
Cc1ccc([N+](=O)[O-])c(NC(=O)COC(=O)CCNS(=O)(=O)c2cccs2)c1C,/,-2,/,/,/,/,/,/
COc1ccc(CN(C)C[C@@H]2OCc3cnnn3CCCC(=O)N([C@@H](C)CO)C[C@H]2C)cc1,/,3,/,/,/,/,/,/
SMILES,MOR-DOR ag-1,DAGLB inh,HTR5A inv ctr,Arr AP2 block,HTR5A ag,MOR-DOR inv ag,MOR-DOR ag-2,HTR5A ag conf
Cn1c(-c2ccccc2)c(CCO)c2ccccc21,3,-5,9,2,6,-15,/,/
Cc1cccc(OCc2n(CC(=O)OC3CC(C)CCC3C(C)C)c3ccccc3[n+]2C)c1 (stereo unspecified),9,10,-49,0,17*,-48,2,6
CCC(Oc1ccccc1)C(=O)Nc1ccccc1OC (stereo unspecified),2,-7,-10,-3,2,-12,/,/
NC(=O)CCC(NC(=O)OCc1ccccc1)C(=O)OCC(=O)c1ccccc1 (stereo unspecified),/,-2,/,/,/,/,/,/
NC(=O)c1ccc(NC(=O)COC(=O)CCSc2ccccc2)cc1,-3,1,-42,27,15*,16,7,7
CNC(=S)N1N=C(c2ccc(C)cc2)CC1c1ccc(Br)cc1 (stereo unspecified),1,-3,-43,4,18*,-7,1,4
COc1cccc(N2CCN(Cc3ccco3)CC2)c1,-1,-3,-43,-2,15*,7,1,-6
Cn1cnc([N+](=O)[O-])c1S(=O)(=O)Nc1ccccc1,-3,-4,-1,2,0,17,/,/
CC(C)(C)C1CCC(=NNS(=O)(=O)c2ccc(Br)cc2)CC1 (stereo unspecified),0,-1,-73,2,21*,-1,7,4
CC1=C(C(=O)N(C)C)CC(CC(=O)NCCCCc2ccccc2)C(=O)N1Cc1ccc(C(C)(C)C)cc1 (stereo unspecified),/,1,/,/,/,/,/,/
Cc1ccc(/C=C/c2onc(C)c2S(=O)(=O)N2CCC(C(=O)N3CCCCC3)CC2)cc1,2,-12,-23,-2,8,-13,/,/
O=C(Cc1ccc(F)cc1)N1CCN(c2ccc([N+](=O)[O-])cc2)CC1,-4,3,15,-1,-4,17,/,/
COc1cccc2sc(N3CCN(C(=O)c4ccco4)CC3)nc12,-2,3,-35,-6,19*,16,19*,14
O=C(c1ccc(Cn2c(=O)[nH]c3ccccc3c2=O)cc1)N1CCN(c2ccccc2)CC1,6,5,-4,5,15*,-32,1,8
O=C(NNC(=S)Nc1ccccc1)NNC(=S)Nc1ccccc1,-2,-1,16,-2,-6,10,/,/
CCCCCCOc1ccc(NC(=O)CC2C(=O)N(CC)C(=S)N2Cc2ccco2)cc1 (stereo unspecified),3,-19,-34,-30,15*,-16,-1,-9
Cc1ccc(S(=O)(=O)N2CC3(O)CN(C(=O)OC(C)C)N(C(=O)OC(C)C)CC3(OC(=O)NC3CCCC3)C2)cc1 (stereo unspecified),/,2,/,/,/,/,/,/
Cc1c(Cl)cccc1N=c1c([N+](=O)[O-])nn(-c2ccccc2)n1O,9,0,8,7,-3,-46,/,/
Cc1cc(C(C)(C)C)cc(C)c1CC1=NCCN1,-1,-1,-236,-2,90*,4,0,90*

# Screening results: PubChem, several laboratories
